Measured values from different studies.
Lines come from different studies, so protocols differ.
Target: Discoidin domain-containing receptor 2 (DDR2, Homo sapiens, UniProt Q16832)
One construct used (Q16832 22-855): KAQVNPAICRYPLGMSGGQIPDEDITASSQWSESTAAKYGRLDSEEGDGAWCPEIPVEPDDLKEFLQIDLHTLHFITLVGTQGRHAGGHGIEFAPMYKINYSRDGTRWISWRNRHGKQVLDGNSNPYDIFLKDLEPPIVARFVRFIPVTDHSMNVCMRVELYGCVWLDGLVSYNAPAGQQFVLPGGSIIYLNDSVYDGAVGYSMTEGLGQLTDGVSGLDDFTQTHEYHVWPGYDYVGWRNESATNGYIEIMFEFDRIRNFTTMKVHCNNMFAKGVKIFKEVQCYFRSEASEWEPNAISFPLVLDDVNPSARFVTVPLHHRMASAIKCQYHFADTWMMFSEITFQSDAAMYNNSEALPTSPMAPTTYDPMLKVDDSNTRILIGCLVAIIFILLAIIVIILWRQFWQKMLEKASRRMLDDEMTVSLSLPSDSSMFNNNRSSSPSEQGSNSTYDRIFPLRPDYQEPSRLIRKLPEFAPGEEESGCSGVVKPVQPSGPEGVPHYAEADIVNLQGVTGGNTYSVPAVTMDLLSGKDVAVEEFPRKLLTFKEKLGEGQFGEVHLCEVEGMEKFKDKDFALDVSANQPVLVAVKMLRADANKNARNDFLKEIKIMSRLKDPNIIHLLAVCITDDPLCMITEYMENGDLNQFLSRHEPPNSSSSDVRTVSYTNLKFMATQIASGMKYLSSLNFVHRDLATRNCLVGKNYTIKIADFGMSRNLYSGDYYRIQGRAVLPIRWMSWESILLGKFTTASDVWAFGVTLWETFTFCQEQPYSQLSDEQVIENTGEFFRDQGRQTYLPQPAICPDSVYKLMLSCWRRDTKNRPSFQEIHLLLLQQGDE

Compound	assay	setting	quantity	result
COc1ncccc1-c1cnn2ccc(N3CCN(C(=O)OC(C)C)CC3)nc12	binding, competition with immobilised ligand	1 µM	remaining binding	36%
Cc1nn(C)cc1-c1nc2c(N3CCN(Cc4ccc(Cl)cc4)CC3)c(Cl)cnc2[nH]1	binding, competition with immobilised ligand	1 µM	remaining binding	96%
CC(C)(C)c1cc(C=C(C#N)C#N)cc(Br)c1O	enzyme activity, inhibitor	0.5 µM	remaining activity	105%
C#Cc1n[nH]c2c(-c3cn([C@@H](C)c4ccccc4)c(=O)[nH]c3=O)cc(F)cc12	enzyme activity, inhibitor	0.1 µM	inhibition	-1.1%
COc1cc(Nc2ncc(F)c(Nc3ccc4c(n3)NC(=O)C(C)(C)O4)n2)cc(OC)c1OC	binding, competition with immobilised ligand	10 µM	inhibition	86%
C#Cc1n[nH]c2c(-c3cn([C@@H](C)c4ccccn4)c(=O)[nH]c3=O)cc(F)cc12	enzyme activity, inhibitor	0.1 µM	inhibition	0.9%
Cn1cc(-c2cc(F)cc(N3CCn4c(cc5c4CCCC5)C3=O)c2CO)cc(Nc2ccc(N3CCN(C4COC4)CC3)cn2)c1=O	enzyme activity, inhibitor	0.1 µM	inhibition	-7%
Nc1ncc(-c2nc(N3CCOCC3)nc(N3CCOCC3)n2)c(C(F)F)n1	cell-free assay, competition with immobilised ligand	10 µM	remaining binding	57%
Cn1cncc1[C@@](O)(COc1ccc(C#N)cc1-c1ccc(OC(F)(F)F)cc1)c1ccc(C#N)cc1	cell-free assay, competition with immobilised ligand	1 µM	remaining binding	95%
O=c1[nH]c2ccccc2n1C1CCN(Cc2ccc(-c3[nH]c4cc5ncnc5cc4nc3-c3ccccc3)cc2)CC1	cell-free assay	0.5 µM	remaining signal	99.2%
N#CC1(c2ccccn2)CCN(Cc2cc(C(=O)O)c(=O)n3ccccc23)CC1	cell-free assay, competition with immobilised ligand	1 µM	remaining binding	100%
Cn1cc(-c2cccc(N3CCc4c(sc5c4CC(C)(C)C5)C3=O)c2CO)cc(Nc2ccncn2)c1=O	enzyme activity, inhibitor	1 µM	inhibition	1%
